A selection: hits, their analogues and other compounds. The true share with any hit is near 2.1%.
Autophagy mod: modulators of autophagy; MEF GFP-LC3 puncta imaging; test concentration mostly 10 µM; calls only at 10 µM (by protocol); 190,000 tested, 0.98% active;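 active means percentage of spot-positive cells more than 3 SD above its plate mean, without a fluorescence outlier flag or 80% toxicity; inconclusive means no clear call, values can overlap the other calls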;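 further: spot-positive cell cutoff set from DMSO-treated cells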
Dynein cargo inh: dynein cargo transport inhibition; 3617.4 mouse cells, GR-EGFP nuclear translocation imaging; test concentration mostly 20 µM; stimulated with dexamethasone, 1 µM; stronger effect = lower value; z-score, hits read low; 220,000 tested, 0.47% active;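 active means plate z-score of nuclear minus cytoplasmic receptor signal below a set negative limit, without overly bright fluorescence or cell loss, cut at about -3.5 in these data, passing the limit was not always enough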;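 further: z-score of nuclear minus cytoplasmic ring GR-EGFP intensity difference per well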
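Buffer or medium: Induction medium lacking tetracycline, stripped serum | Also added: Dexamethasone agonist, 1.0 µM final, for 30 min | Timing: 48 h induction, 1 h compound, 30 min dex at 37 °C | Detection: Formaldehyde fixation, Hoechst nuclear stain, 10x automated fluorescence imaging | Measure: Nuclear versus cytoplasmic GR-EGFP signal, averaged per well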
PERK inh: blocks human PERK kinase. Q9NZJ5. CHO PERK-DD fusion, SEAP luminescence translation reporter. inhibition, % at 5.6 µM. 220,000 tested, 0.17% active. AID 1416;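 active means inhibition above the mean inhibition of all tested compounds plus 3 SD, set separately per screening campaign, cut at about 2.9% in these data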;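 further: PERK kinase domain activated by AP20187 dimerizer at 100 nM; 0% = DMSO with dimerizer and 100% = rapamycin at 8.4 µM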
Target sequence (Q9NZJ5 whole entry, looked up, the tested form may be a part): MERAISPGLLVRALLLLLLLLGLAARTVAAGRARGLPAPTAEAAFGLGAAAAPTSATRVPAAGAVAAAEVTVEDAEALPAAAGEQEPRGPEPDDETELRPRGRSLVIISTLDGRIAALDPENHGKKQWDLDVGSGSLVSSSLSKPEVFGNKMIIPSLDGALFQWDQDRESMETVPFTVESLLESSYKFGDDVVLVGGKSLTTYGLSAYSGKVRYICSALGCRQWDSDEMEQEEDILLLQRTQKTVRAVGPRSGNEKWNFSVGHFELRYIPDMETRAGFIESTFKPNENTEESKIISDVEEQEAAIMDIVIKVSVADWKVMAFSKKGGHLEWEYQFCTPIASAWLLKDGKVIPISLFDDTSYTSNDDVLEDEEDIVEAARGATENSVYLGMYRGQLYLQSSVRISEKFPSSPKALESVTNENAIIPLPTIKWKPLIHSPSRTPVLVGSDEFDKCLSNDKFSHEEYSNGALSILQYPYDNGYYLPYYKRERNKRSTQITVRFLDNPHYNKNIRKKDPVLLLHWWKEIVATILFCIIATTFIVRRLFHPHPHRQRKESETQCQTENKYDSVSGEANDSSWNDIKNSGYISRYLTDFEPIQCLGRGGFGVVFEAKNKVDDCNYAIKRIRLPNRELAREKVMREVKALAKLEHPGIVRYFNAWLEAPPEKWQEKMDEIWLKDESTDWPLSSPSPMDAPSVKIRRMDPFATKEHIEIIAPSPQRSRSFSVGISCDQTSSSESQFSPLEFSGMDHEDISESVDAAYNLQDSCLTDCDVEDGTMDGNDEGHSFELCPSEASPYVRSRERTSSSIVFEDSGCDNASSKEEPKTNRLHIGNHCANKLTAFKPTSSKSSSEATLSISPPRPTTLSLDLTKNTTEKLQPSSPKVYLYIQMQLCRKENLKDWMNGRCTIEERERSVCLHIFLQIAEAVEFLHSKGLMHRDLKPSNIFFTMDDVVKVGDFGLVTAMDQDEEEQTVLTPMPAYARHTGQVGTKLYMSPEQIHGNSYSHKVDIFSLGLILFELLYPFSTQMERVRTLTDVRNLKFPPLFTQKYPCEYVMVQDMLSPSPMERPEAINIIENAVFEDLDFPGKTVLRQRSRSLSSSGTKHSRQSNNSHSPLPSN
Ins promoter up: MIN6 insulin promoter up-regulation | MIN6 insulin promoter-GFP reporter, high-content imaging; stronger effect = higher value | z-score at 5 µM | 190,000 tested, 0.3% active | AID 1625;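 active means z-score above 3 at 5 µM with at least 500 cells counted in the well; inconclusive means wells under 500 cells, flagged as cytotoxic or low count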
Insulin prom inh: TRM-6 insulin promoter activity inhibition; 130,000 tested, 0.9% active; TRM-6 cells (human fetal islet line), insulin promoter-eGFP reporter, imaging; reporter expression induced with tamoxifen; inhibition, % at 2 µM; AID 1273;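 active means inhibition above the mean plus 3 SD, with well images judged a real hit on visual review, cut at about 60% in these data, passing the limit was not always enough; inconclusive means inhibition over the cutoff but images rejected on review; inactive means inhibition not above the cutoff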
An asterisk follows results filed as active; i = inactive; ? = inconclusive; nt = no result shown; + = active, no number.

SMILES | Autophagy mod | Dynein cargo inh | PERK inh | Ins promoter up | Insulin prom inh
COc1ccc(NC(=O)CSc2ccc3c4c(cccc24)C(=O)c2ccccc2-3)cc1 | + | -2.2 | 1 | nt | -111
C=CCN(CC=C)S(=O)(=O)c1ccc(C(=O)Nc2nnc(COC)o2)cc1 | + | 1.1 | 1 | 0.1 | nt
COc1ccc(N(C(=O)Cc2cccs2)C(C(=O)NC2CCCCC2)c2cccn2C)cc1OC (stereo not given) | i | 0.55 | -1 | nt | -88
COc1ccc(C2c3[nH]c4ccccc4c3CCN2C(=O)Cc2nonc2C)c(F)c1 (stereo not given) | nt | -1.2 | 1 | -0.37 | nt
CC(=O)Nc1ccc(/C(C)=N/Nc2nc(Nc3ccccc3)nc(N3CCOCC3)n2)cc1 | + | -0.93 | -2 | -0.46 | nt
O=C(Nc1ccc2c(c1)OCO2)OCc1ccccc1 | i | 0.99 | 1 | 1.5 | 100*
O=C(c1cccc(-c2ccc(O)cc2)c1)N1CCN(c2ccc(F)cc2)CC1 | i | -0.021 | 2 | -0.86 | 68*
O=C(Oc1ccc(NC2=C(Cl)C(=O)c3ccccc3C2=O)cc1)c1ccc([N+](=O)[O-])cc1 | i | -0.53 | 0 | -0.06 | 62*
CC(CN1CCOCC1)OC(=O)C(c1ccccc1)c1ccccc1 (stereo not given) | i | 0.033 | 1 | nt | 30
CCOC(=O)/C(=N\Nc1ccc(C(C)=O)cc1)c1csc(Nc2ccccc2)n1 | + | -0.7 | 1 | -0.88 | 0
Cc1ccc(Sc2cc(NCCCO)c([N+](=O)[O-])c3nonc23)cc1 | nt | 0.68 | 0 | nt | nt
COc1ccc(C(=O)/C=C/C(=O)N(Cc2ccccc2OC)C(C(=O)NC2CCCCC2)c2ccncc2)c(O)c1 (stereo not given) | i | -0.51 | -1 | -0.44 | -44
O=C(O)CSCCC(=O)Nc1ccc(F)cc1 | + | 0.33 | -1 | 0.89 | nt
N#Cc1ccc(CSc2nnc(NC(=O)c3ccc4ncsc4c3)s2)cc1 | i | -0.27 | 0 | 4.4* | nt
CCC(CC)C(=O)OCC(=O)Nc1ccc(S(=O)(=O)N2CCOCC2)cc1OC | i | 0.48 | -1 | 0.29 | 25
COc1ccc(-n2nnnc2SCC(=O)c2ccc3c(c2)OCCO3)c(OC)c1 | i | -0.59 | 4.0* | -0.12 | nt
CCOC(=O)N1CCC(NC(=O)c2cc(C(=O)Nc3ccc(OC)c(OC)c3)ccc2CO)CC1 | i | -1.4 | 1 | 3.4* | nt
CC1=C(C)/C(=N\OS(=O)(=O)c2ccc(C)cc2)C=CC1=O | i | -3.7* | -1 | 0.69 | -47
Nc1cc(Cl)ccc1N1CCCCCC1 | i | -0.28 | 0 | nt | 67
COc1ccccc1C(=O)NNC(=O)c1cccc(Cl)c1 | + | -0.77 | 1 | 1.2 | nt
COc1ccc(-c2nc(C)c(C(C)=O)n2O)cc1OC | + | 0.18 | 1 | 0.3 | 67
Cc1ccc2c(n1)sc1c(-c3ccc(Br)cc3)c(C#N)c(N)nc12 | i | 0.4 | 1 | -0.6 | 38
CCC(C)(C)C(=O)Nc1ccc(OC)cc1[N+](=O)[O-] | i | 3.2 | 2 | 0.13 | 100*
CCn1c(SCC(=O)NC(C)C)nnc1-c1cccs1 | + | 0.93 | 0 | nt | -38
CC1=C(C#N)c2nc(N)c(C#N)c(C)c2/C1=C\c1ccc(C)cc1 | + | 1.8 | 1 | 0.74 | -46
SMILES | Autophagy mod | Dynein cargo inh | PERK inh | Ins promoter up | Insulin prom inh
CCc1nnc(NS(=O)(=O)c2ccc(NC(=S)NC(=O)c3ccc(F)cc3)cc2)s1 | i | 0.96 | -1 | 0.13 | 33
NC(=O)c1ccccc1N/C=C/C(=O)c1ccc(Cl)cc1Cl | i | 0.16 | 0 | -0.1 | 74*
O=c1ccc(NS(=O)(=O)c2ccccc2)cn1Cc1ccc(Cl)c(Cl)c1 | i | 1.6 | 0 | 4.3* | -60
CC(NC=C1C(=O)OC(C)(C)OC1=O)C(=O)O (stereo not given) | i | 0.44 | 3.3* | -0.25 | nt
COc1ccc2nc(N3C(=O)/C(=C/c4ccccc4)NC3=S)sc2c1 | + | -0.29 | 0 | 0.42 | 4
N#CCCn1cc(/C=C(\C#N)c2nc3ccccc3s2)c(-c2ccc(F)cc2)n1 | i | i | 0 | 0.44 | 74*
COc1ccc(-c2c[n+]3c4n2CCCCC4=C(c2ccc(Br)cc2)C3)cc1 | i | -1.1 | -1 | -2.2 | nt
O=C(O)Cn1cc(/C=C2/NC(=O)N(c3ccc(Cl)cc3)C2=O)c2ccccc21 | i | -0.36 | -1 | 0.86 | 18
O=C(NC(=S)Nc1ccc(Cc2ccncc2)cc1)c1ccc(F)cc1 | i | -0.09 | 2 | 0.63 | nt
CC1(C)CC2(CCO1)C(Nc1ccccc1)=NC(=S)N2c1ccccc1 (stereo not given) | nt | -0.17 | 0 | -0.46 | nt
C=CCSc1nc(NC)c2sccc2n1 | i | 0.026 | 1 | -0.75 | 80*
Cc1cc(-c2nnc(CCC(=O)N3CCN(Cc4cccnc4)CC3)o2)c(C)o1 | i | 0.17 | 0 | 0.03 | nt
COc1cc(NC(=O)c2ccccc2Cl)ccc1NC(=O)c1cccs1 | i | 1.5 | 0 | 0.03 | -27
O=C(O)/C=C/C(=O)Nc1ccc2c(c1)NC(=O)CO2 | i | -0.25 | 1 | 1.6 | -100
Brc1ccc(-c2ccc(/C=N/Nc3nc(N4CCOCC4)nc(N4CCOCC4)n3)o2)cc1 | + | 1.3 | 0 | 0.14 | -67
c1ccc(-n2nnnc2Cc2nnnn2-c2ccccc2)cc1 | i | 0.45 | -1 | -0.62 | nt
Cc1nc2ccccc2c(=O)n1/N=C/c1cn[nH]c1-c1ccccc1 | nt | -0.13 | -2 | -0.01 | nt
Cc1ccc(OCc2ccc(C(=O)Nc3nc4ccccc4n3Cc3ccccc3)o2)c([N+](=O)[O-])c1 | i | -0.45 | 0 | -0.32 | 18
O=[N+]([O-])c1ccc(N/N=C/c2cn(-c3ccccc3)nc2-c2ccccc2)cc1 | + | -2.7 | 0 | nt | -96
Cc1cccc(C(C)(C)C)c1OCCn1ccnc1 | i | 0.19 | 0 | nt | 89*
CCCCCCOC(=O)C(C#N)c1nc2ccccc2nc1N1CCOCC1 (stereo not given) | i | 0.036 | 0 | -0.06 | nt
CCCOc1ccc(C(=O)C(CN2CCCC2)c2ccccc2)cc1 (stereo not given) | i | -3.4 | -1 | -3.5 | ?
COc1ccccc1NC(=O)Nc1c(C)n(C)n(-c2ccccc2)c1=O | i | -0.55 | 1 | 0.29 | 100*
CC(NC(=S)Nc1c(Br)cccc1OC(F)F)C(C)(C)C (stereo not given) | i | -0.19 | 0 | -0.41 | 3
O=S(=O)(c1ccc(Oc2ccc(Br)cc2)cc1)N1CCOCC1 | i | 0.42 | 1 | -1.3 | -112
SMILES | Autophagy mod | Dynein cargo inh | PERK inh | Ins promoter up | Insulin prom inh
CCOC(=O)N1CCN(S(=O)(=O)c2ccc(C(=O)Nc3nc4c(s3)CC(C)CC4)cc2)CC1 (stereo not given) | + | -0.22 | 1 | -1.1 | nt
COc1cccc2c3c(c(C)nc12)CCN3c1ccccc1 | + | 1.3 | -1 | nt | 0
O=C(Nc1cccc(Cl)c1)/C(=C\c1cccnc1)NC(=O)c1ccco1 | i | 0.00087 | 2 | 0.02 | 67*
O=C(c1cc(C2CC2)nc2ccc(Br)cc12)N1N=C(C(F)F)CC1(O)C(F)F (stereo not given) | i | -2.3 | 0 | nt | -108
CC(C)c1cc(=O)oc2c3c4c(cc12)CCCN4CCC3 | i | 0.66 | 0 | nt | nt
Cc1cc[n+](-c2nc3ccccc3nc2[N-]S(=O)(=O)c2ccccc2)cc1 | i | 0.33 | 2 | -0.63 | nt
COc1ccc(CC(=O)Nc2nnc(C(C)(C)C)s2)cc1OC | i | 0.12 | -1 | -0.44 | 21

High-throughput results from PubChem BioAssay.
